# Experimental data of several laboratories.
# Lines come from different studies, so protocols differ.
# Target: Serine/threonine-protein kinase PLK3 (PLK3, Homo sapiens, UniProt Q9H4B4)
Structure (SMILES),test,setting,endpoint,value
C=CC(=O)N1CCC([C@@H]2CCNc3c(C(N)=O)c(-c4ccc(Oc5ccccc5)cc4)nn32)CC1,"enzyme activity, inhibitor",1 µM,inhibition,2%
COc1ccc2oc(-c3ccc4nc(N)oc4c3)c/c(=N\c3ccccc3NC(=O)CCN)c2c1,binding,1 µM,remaining binding,101%
N#Cc1ccc(NC(=O)Nc2ccccc2)cc1,"cell-free assay, competition with immobilised ligand",25 µM,remaining binding,88%
CC#CC(=O)N1CCC[C@H]1c1nc(-c2ccc(C(=O)Nc3ccccn3)cc2)c2c(N)nccn12,"enzyme activity, inhibitor",1 µM,inhibition,0%
C#Cc1cnc(Nc2ccnc(CO)c2)nc1Nc1ccccc1S(C)(=O)=NC#N (stereo not shown),cell-free assay,1 µM,remaining signal,34%
CCCCC(=O)Nc1ccc(-c2ccc3ncn(CCC)c(=O)c3c2)cn1,"binding, competition with immobilised ligand",0.5 µM,remaining binding,98%
C[C@H]1CC[C@H](n2c3cnccc3c3cnc(Nc4ccc5c(n4)CCN(C(=O)CO)C5)nc32)CC1,cell-free assay,1 µM,remaining signal,100%
C1=C/COCc2cc(ccc2OCCN2CCCC2)Nc2nccc(n2)-c2cccc(c2)COC/1,binding,0.1 µM,remaining binding,99%
COc1ccc2[nH]c3c4[nH]c5ccc(OC)cc5c4c4c(c3c2c1)C(=O)NC4=O,binding,1 µM,remaining binding,88%
C#Cc1cc(-c2cc(Nc3nc(N[C@@H](C)c4ccc(F)cn4)ncc3Cl)n[nH]2)ccc1C=O,"enzyme activity, inhibitor",0.2 µM,inhibition,12.9%
